Experimental data: ChEMBL document CHEMBL4118021, “Studies of TAK1-centered polypharmacology with novel covalent TAK1 inhibitors” (Bioorg Med Chem, 2017)
Blank lines part the entries; values can stand above or below the molecule they belong to. Calls of active or inactive are those of the source. The calls are words filed in the database; no cut-off is given here.

Legend:
[1] = target: T1, Dual specificity mitogen-activated protein kinase kinase 4 (Homo sapiens) (UniProt P45985); assay: Inhibition of human MEK4 (84 to 399 residues) expressed in mammalian expression system assessed as enzyme activity at 10 uM by KINOMEScan assay relative to control; design: scale not given: the % may be the effect or the level left
T1 sequence (whole entry): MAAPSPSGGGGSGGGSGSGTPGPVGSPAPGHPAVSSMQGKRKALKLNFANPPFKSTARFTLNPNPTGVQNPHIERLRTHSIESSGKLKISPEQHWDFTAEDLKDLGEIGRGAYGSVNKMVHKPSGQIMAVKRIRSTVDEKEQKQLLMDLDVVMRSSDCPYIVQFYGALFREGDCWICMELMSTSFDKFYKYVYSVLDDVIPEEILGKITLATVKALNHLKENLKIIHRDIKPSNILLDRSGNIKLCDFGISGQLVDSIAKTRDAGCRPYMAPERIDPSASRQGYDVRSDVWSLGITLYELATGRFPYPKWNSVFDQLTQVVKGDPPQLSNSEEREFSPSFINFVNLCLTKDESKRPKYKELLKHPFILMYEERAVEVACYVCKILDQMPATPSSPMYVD
Procedure, shortened: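 In vitro ATP-site competition binding assay across a panel of 456 kinases, with compound tested at 1 and 10 μM.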

[2] = target: Prefoldin subunit 2 (Homo sapiens) (UniProt Q9UHV9); assay: Binding affinity to PFDN2 in human NCI-H23 cells at 1 uM by mass spectrometry based pull down assay; type: cell-based
Chain of Prefoldin subunit 2 (Homo sapiens) (Q9UHV9 whole entry): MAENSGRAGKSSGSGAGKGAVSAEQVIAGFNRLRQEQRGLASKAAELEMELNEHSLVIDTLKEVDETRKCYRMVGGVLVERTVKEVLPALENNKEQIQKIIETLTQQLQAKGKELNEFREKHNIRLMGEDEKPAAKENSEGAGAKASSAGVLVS

[3] = target: Leucine-rich PPR motif-containing protein, mitochondrial (Homo sapiens) (UniProt P42704); assay: Binding affinity to LRPPRC in human NCI-H358 cells at 1 uM by mass spectrometry based pull down assay; type: cell-based
[4] = target: ADP-ribose glycohydrolase OARD1 (Homo sapiens) (UniProt Q9Y530); assay: Binding affinity to OARD1 in human NCI-H23 cells at 1 uM by mass spectrometry based pull down assay; type: cell-based
Chain of ADP-ribose glycohydrolase OARD1 (Homo sapiens) (Q9Y530 whole entry): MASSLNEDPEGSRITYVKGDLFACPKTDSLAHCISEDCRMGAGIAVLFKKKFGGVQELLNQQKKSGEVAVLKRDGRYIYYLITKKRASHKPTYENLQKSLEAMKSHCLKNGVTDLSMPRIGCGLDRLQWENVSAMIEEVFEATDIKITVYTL

[5] = target: THO complex subunit 4 (Homo sapiens) (UniProt Q86V81); assay: Binding affinity to ALYREF in human NCI-H23 cells at 1 uM by mass spectrometry based pull down assay; type: cell-based
[6] = target: Acidic leucine-rich nuclear phosphoprotein 32 family member A (Homo sapiens) (UniProt P39687); assay: Binding affinity to ANP32A in human NCI-H23 cells at 1 uM by mass spectrometry based pull down assay; type: cell-based
Chain of Acidic leucine-rich nuclear phosphoprotein 32 family member A (Homo sapiens) (P39687 whole entry): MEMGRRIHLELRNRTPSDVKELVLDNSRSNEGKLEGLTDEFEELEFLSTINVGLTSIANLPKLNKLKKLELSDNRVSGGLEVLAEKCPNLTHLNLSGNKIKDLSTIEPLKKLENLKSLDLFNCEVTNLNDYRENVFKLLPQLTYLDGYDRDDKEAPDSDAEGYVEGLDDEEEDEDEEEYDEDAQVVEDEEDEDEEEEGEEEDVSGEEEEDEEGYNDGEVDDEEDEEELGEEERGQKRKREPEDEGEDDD

[7] = target: T2, Mitogen-activated protein kinase kinase kinase 7 (Homo sapiens, UniProt O43318); assay: Inhibition of TAK1 (unknown origin) after 60 mins by biochemical assay
T2 sequence (O43318 whole entry): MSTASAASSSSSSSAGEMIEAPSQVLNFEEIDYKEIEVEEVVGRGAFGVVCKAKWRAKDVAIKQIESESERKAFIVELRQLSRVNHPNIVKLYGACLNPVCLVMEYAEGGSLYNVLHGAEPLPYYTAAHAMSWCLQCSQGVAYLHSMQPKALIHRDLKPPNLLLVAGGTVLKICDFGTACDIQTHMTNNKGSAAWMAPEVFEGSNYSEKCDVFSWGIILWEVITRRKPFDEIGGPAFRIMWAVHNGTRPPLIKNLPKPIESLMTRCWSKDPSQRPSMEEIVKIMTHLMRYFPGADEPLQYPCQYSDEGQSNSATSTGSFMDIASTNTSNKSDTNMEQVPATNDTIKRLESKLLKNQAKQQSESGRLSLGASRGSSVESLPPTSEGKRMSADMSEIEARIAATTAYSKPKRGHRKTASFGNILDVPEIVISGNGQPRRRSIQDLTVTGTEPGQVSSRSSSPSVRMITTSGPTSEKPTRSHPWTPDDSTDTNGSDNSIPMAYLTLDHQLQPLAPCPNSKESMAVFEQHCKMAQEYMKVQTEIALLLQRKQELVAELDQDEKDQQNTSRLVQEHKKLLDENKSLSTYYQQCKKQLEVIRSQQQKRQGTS

[8] = target: Ribosomal protein S6 kinase alpha-1 (Homo sapiens) (UniProt Q15418); assay: Binding affinity to RPS6KA1 in human NCI-H23 cells at 1 uM by mass spectrometry based pull down assay; type: cell-based
Chain of Ribosomal protein S6 kinase alpha-1 (Homo sapiens) (Q15418 whole entry): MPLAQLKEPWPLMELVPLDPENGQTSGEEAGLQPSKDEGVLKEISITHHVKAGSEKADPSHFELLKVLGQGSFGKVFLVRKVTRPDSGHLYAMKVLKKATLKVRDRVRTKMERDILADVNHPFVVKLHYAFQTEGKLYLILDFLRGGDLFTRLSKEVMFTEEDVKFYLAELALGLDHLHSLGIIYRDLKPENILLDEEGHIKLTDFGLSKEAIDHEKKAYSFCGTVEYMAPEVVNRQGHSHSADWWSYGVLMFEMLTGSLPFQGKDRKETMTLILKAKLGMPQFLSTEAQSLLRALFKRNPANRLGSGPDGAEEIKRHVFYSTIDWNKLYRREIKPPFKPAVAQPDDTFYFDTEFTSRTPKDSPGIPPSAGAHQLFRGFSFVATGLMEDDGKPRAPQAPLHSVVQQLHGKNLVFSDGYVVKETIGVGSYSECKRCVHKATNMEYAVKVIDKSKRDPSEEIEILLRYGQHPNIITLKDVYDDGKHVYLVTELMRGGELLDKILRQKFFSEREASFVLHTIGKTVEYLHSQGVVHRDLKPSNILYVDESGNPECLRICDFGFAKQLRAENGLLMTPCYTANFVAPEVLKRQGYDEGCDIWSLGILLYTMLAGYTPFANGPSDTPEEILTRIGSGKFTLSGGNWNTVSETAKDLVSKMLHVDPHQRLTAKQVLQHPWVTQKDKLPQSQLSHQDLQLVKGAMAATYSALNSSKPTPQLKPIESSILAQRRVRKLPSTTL

[9] = target: Reticulon-4 (Homo sapiens) (UniProt Q9NQC3); assay: Binding affinity to RTN4 in human NCI-H358 cells at 1 uM by mass spectrometry based pull down assay; type: cell-based
Chain of Reticulon-4 (Homo sapiens) (Q9NQC3 whole entry): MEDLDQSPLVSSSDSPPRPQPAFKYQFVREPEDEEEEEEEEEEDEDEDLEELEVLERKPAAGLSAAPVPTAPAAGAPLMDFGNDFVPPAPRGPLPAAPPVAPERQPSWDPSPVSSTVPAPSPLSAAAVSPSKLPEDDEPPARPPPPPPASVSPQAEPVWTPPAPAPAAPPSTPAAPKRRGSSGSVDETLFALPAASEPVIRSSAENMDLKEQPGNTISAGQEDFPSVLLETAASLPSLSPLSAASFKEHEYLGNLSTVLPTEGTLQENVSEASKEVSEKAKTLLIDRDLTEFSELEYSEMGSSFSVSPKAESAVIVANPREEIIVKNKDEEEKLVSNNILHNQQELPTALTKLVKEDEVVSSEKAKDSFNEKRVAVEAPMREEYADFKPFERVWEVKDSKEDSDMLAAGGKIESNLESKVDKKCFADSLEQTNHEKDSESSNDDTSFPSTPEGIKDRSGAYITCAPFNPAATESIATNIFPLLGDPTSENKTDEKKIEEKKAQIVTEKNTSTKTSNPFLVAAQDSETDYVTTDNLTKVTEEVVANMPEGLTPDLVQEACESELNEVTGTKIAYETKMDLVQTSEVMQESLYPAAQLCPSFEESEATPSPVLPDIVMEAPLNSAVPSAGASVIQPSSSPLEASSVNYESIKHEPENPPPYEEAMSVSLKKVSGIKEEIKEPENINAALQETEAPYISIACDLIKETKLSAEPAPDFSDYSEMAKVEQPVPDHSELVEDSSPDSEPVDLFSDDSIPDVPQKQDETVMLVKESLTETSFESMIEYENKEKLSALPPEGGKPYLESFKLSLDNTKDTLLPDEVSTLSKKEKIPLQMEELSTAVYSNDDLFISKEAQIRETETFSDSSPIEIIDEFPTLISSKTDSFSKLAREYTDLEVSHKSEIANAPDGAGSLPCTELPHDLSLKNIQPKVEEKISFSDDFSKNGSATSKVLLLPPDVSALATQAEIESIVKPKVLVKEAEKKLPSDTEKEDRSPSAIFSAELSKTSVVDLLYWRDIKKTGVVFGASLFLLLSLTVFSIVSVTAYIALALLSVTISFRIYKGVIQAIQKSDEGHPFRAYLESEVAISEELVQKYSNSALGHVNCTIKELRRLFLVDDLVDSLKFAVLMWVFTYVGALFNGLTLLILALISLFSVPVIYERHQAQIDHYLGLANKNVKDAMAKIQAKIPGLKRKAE

[10] = target: 14-3-3 protein eta (Homo sapiens) (UniProt Q04917); assay: Binding affinity to YWHAH in human NCI-H358 cells at 1 uM by mass spectrometry based pull down assay; type: cell-based
Chain of 14-3-3 protein eta (Homo sapiens) (Q04917 whole entry, the tested form may be a part): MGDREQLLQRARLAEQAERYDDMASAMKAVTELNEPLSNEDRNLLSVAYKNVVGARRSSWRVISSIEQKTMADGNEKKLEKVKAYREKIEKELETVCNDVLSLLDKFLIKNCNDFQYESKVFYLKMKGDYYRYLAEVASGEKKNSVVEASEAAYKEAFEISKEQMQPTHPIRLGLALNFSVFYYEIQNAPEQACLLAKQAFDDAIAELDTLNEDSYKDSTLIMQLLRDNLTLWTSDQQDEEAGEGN

[11] = target: LIM domain kinase 1 (Homo sapiens) (UniProt P53667); assay: Binding affinity to LIMK1 in human NCI-H23 cells at 1 uM by mass spectrometry based pull down assay; type: cell-based
Chain of LIM domain kinase 1 (Homo sapiens) (P53667 whole entry, looked up, the tested form may be a part): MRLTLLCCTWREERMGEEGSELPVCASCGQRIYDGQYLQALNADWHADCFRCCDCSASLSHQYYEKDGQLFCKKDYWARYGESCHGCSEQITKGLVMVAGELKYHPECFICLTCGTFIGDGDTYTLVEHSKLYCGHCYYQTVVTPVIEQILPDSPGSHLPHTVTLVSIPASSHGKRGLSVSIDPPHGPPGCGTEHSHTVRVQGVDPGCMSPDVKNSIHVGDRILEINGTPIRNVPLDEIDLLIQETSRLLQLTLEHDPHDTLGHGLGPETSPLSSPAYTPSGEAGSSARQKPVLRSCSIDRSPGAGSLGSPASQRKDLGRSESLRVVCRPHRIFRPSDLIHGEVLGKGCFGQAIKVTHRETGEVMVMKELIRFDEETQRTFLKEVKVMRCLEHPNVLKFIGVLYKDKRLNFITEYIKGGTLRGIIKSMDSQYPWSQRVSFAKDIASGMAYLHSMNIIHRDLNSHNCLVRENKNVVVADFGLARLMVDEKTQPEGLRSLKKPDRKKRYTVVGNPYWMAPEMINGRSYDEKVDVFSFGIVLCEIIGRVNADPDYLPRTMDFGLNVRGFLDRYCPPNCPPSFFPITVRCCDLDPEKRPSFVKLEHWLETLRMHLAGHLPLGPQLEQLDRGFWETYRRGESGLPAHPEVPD

NCI-H358 = assay: Antiproliferative activity against human NCI-H358 cells harboring KRAS G12C mutant after 72 hrs by CellTiter-Glo assay; type: functional, cell-based
Procedure, shortened: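 NCI-H23 or NCI-H358 cells seeded at 2000 cells/well and grown 48 h before drug. Varying doses were added and cells incubated 72 h. Viability was read as CellTiter-Glo luminescence, and growth-inhibition IC50 was calculated from dose-response curves.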

[12] = target: Peripheral plasma membrane protein CASK (Homo sapiens) (UniProt O14936); assay: Inhibition of CASK in human SKCO1 cells at 1 uM after 4 hrs using biotin labeled ETGQQFAVKIVDVAK probe by mass-spectrometric analysis relative to control; type: cell-based
Chain of Peripheral plasma membrane protein CASK (Homo sapiens) (O14936 whole entry): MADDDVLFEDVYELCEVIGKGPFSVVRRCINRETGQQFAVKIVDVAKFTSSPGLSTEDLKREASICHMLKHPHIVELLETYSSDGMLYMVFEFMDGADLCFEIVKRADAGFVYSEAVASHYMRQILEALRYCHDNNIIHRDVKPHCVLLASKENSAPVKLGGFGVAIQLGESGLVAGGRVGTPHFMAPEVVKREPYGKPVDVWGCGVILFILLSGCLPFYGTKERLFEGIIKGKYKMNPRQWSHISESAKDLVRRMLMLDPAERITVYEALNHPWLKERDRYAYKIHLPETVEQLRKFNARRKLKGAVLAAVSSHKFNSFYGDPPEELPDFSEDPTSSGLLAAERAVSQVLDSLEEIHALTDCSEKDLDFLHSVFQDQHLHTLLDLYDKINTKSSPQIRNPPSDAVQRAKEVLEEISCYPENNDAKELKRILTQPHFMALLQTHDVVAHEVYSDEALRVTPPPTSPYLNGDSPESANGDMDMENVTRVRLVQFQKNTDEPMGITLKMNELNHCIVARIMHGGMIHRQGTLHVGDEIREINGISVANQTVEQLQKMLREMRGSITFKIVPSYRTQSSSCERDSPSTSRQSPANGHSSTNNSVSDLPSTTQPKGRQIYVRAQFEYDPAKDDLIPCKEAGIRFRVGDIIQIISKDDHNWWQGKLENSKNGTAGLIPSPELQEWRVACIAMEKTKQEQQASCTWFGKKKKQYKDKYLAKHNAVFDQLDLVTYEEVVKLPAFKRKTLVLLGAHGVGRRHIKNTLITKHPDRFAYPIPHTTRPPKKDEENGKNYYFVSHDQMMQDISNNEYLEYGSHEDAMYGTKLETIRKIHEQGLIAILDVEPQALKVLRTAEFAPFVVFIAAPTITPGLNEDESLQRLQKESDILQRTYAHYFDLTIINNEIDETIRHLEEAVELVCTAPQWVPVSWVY

[13] = target: T3, Mitogen-activated protein kinase kinase kinase 7 (Homo sapiens) (UniProt O43318); assay: Inhibition of TAK1 in RA patient-derived synovial fibroblasts assessed as inhibition of TNFalpha-induced cytokine secretion at 3 uM preincubated for 3 hrs followed by TNFalpha stimulation measured after 18 hrs by sandwich immunoassay
T3 sequence (whole entry): T2 sequence (O43318 whole entry)
Procedure, shortened: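 Primary RA synovial fibroblasts (donor RA2159) seeded 1000 cells/well and grown ~24 h at 37 °C, 5% CO2. Starved overnight in basal medium, then ~4 h in basal medium with 0.1% BSA. Two adjacent wells pooled per replicate, in biological duplicate. Supernatants diluted 1:3 and run on Luminex 27-plex/21-plex sandwich immunoassays for 48 analytes, with spiked-ligand and mock-supernatant background controls.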

SMILES: COc1cc(O)c2c(c1)/C=C/C[C@H](O)[C@H](O)C(=O)/C=C\C[C@H](C)OC2=O
Activity [1]: 0.35%

Activity [2]: Active
Activity [3]: Active
Activity [4]: Active
Activity [5]: Active
Activity [6]: Active
IC50 [7]: 33 nM
Activity [8]: Active
Activity [9]: Active
Activity [10]: Active
Activity [11]: Active
SMILES: C=CC(=O)Nc1ccccc1Nc1nc(Nc2ccc(N3CCN(CCOCCOCCOCCNC(=O)CCCC[C@@H]4SC[C@@H]5NC(=O)N[C@@H]54)CC3)cc2)ncc1Cl

SMILES: C=CC(=O)Nc1ccccc1Nc1nc(Nc2ccc(N3CCN(C)CC3)cc2)ncc1Cl
Activity (NCI-H358): Active
inhibition [12]: -10%

SMILES: C=CC(=O)Nc1ccccc1Oc1nc(Nc2cnn(CCOC)c2)ncc1Cl
inhibition [13]: Active
